From ChEMBL document CHEMBL5532647, “Design, synthesis, ADME and biological evaluation of benzylpiperidine and benzylpiperazine derivatives as novel reversible monoacylglycerol lipase (MAGL) inhibitors” (Eur J Med Chem, 2024)
Converted amounts (≈) assume the structure as drawn. The source made the active and inactive calls. The calls are words filed in the database; no cut-off is given here.

Legend:
[1] = Thermodynamic aqueous solubility of the compound by LC-MS/MS analysis; format: physicochemical; conditions: read-out: Therm_solubility
Summary of the method: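 Solid compound (1 mg) shaken overnight in 1 mL distilled water at room temperature. Suspension passed through a 0.45 μm nylon filter. Dissolved compound quantified in triplicate by UV/LC-MS or LC-MS/MS against a calibration curve of compound in methanol.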

[2] = target: T1, Lysophosphatidylserine lipase ABHD12 (Homo sapiens) (UniProt Q8N2K0); assay: Inhibition of human ABHD12 transfected in HEK293 cells at 10 uM preincubated with compound for 30 mins followed by 2-OG addition and measured after 5 mins by liquid scintillation spectroscopy; format: cell-based; conditions: time 35.0 min
T1 sequence (whole entry): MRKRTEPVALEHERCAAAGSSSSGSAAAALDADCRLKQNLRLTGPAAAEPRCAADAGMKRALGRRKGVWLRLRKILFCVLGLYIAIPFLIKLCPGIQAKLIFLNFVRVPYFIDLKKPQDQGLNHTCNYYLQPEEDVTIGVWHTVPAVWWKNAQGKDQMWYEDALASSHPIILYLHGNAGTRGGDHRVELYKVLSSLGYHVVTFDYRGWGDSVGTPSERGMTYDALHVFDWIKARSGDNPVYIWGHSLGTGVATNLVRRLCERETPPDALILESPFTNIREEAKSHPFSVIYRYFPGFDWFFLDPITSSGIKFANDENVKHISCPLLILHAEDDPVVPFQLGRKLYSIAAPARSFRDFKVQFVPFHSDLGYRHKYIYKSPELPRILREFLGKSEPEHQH
Summary of the method: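 Homogenates (40 μg) of HEK293 cells stably transfected with hABHD6 or hABHD12. Compound 10 μM preincubated 30 min at 37 °C, 500 rpm, in Tris/EDTA buffer with 0.1% fatty acid-free BSA, pH 7.6. Controls: WWL70 10 μM or THL 20 μM; DMSO vehicle. 2-OG 10 μM added for 5 min at 37 °C. Stopped with ice-cold CHCl3:MeOH; aqueous phase counted. No-enzyme blanks used; non-transfected HEK293 hydrolysis subtracted.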

[3] = Toxicity in Tenebrio molitor coleoptera assessed as lethal dose measured for 7 days; conditions: time 7 day
Summary of the method: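 Tenebrio molitor beetles used within three days of metamorphosis. Compound dissolved in DMSO, 1 μL injected into the hemocoel between pronotum and elytron. Range-finding on 1 insect starting at 200 mg/kg. Dose then given to five insects with survival monitored 7 days, repeated until LD50 found, and confirmed in ten insects.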

[4] = target: Cannabinoid receptor 1 (Homo sapiens) (UniProt P21554); assay: Displacement of [3H]CP55940 from human CB1 receptor at 10 uM incubated for 90 mins
Sequence of Cannabinoid receptor 1 (Homo sapiens) (P21554 whole entry): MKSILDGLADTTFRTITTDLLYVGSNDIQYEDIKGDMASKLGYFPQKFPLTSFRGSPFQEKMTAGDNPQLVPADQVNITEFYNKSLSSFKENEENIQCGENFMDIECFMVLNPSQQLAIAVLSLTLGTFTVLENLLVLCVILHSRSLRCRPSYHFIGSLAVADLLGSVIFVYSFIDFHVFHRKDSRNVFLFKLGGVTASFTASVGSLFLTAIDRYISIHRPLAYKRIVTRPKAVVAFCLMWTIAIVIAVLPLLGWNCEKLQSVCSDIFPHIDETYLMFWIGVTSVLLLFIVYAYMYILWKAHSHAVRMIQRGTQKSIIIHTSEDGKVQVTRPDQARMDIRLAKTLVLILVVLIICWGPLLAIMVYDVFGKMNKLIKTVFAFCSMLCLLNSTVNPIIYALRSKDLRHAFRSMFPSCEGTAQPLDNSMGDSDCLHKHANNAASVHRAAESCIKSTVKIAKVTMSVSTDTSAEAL
Summary of the method: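 Membranes expressing hCB1 or hCB2 in 50 mM Tris-HCl buffer, pH 7.4, with 2.5 mM EDTA, 5 mM MgCl2 and 0.5% fatty acid-free BSA. Incubated with compound (10 μM screening) or vehicle plus 0.5 nM [3H]CP55,940 for 90 min at 30 °C. Non-specific binding defined with 10 μM […]. GF/B filtration, ice-cold buffer washes, radioactivity counted. Two independent experiments in triplicate.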

[5] = Permeability of the compound assessed as membrane retention rate by PAMPA method; format: ADME
Summary of the method: (§1)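 Donor solution made from 1 mM DMSO stock diluted in 25 mM phosphate buffer pH 7.4 to 500 μM final. Filter coated with 1% (w/v) phosphatidylcholine in dodecane. Acceptor was 1:1 v/v DMSO/phosphate buffer. Sandwich incubated 5 h at room temperature. Compound in donor and acceptor wells quantified by UV/LC-MS.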

[6] = Stability in human plasma measured after 24 hrs by UV/LC-MS analysis; format: ADME, cell-free; conditions: read-out: Stability
Summary of the method: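 Compound (2 mM) incubated at 37 °C in pooled human plasma (55.7 mg protein/mL) with HEPES 25 mM, NaCl 140 mM, pH 7.4. Samples taken at 0–24 h and precipitated with cold acetonitrile. After centrifugation, supernatant analysed by UV/LC-MS. Three independent experiments.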

[7] = Metabolic stability in human liver microsome in presence of NADPH-regenerating system by UV/LC-MS analysis; format: ADME; conditions: microsomes
Summary of the method: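 Compound incubated 1 h at 37 °C with human liver microsomes (0.2 mg/mL) and an NADPH-regenerating system (NADPH 0.2 mM, NADP+ 1 mM, glucose-6-phosphate 4 mM, G6PDH 4 unit/mL, MgCl2 48 mM) in 25 mM phosphate buffer pH 7.4. Quenched with acetonitrile, then centrifuged. Parent and metabolites measured by UV/LC-MS. Percent unmetabolized obtained against reference solutions; three independent experiments.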

[8] = Apparent permeability of the compound by PAMPA method; format: ADME; summary of the method: as §1

O=C(c1cc(O)ccc1F)N1CCN(Cc2cccc(Sc3cc(C(F)(F)F)ccn3)c2)CC1
solubility thermodynamic [1]: 5.47 µg/mL (≈ 11.1 µM)
inhibition [2]: inactive
LD50 at 168 h [3]: 300 mg/kg
Activity [4]: inactive
R% [5]: 3.2%
remaining at 24 h [6]: > 99%
Stability [7]: 98.51%
Papp [8]: 1.33 ×10⁻⁶ cm/s

O=C(c1cccc(O)c1)N1CCC(Cc2ccc(F)c(Sc3cc(C(F)(F)F)ccn3)c2)CC1
inhibition [2]: inactive
Activity [4]: inactive

O=C(c1cccc(O)c1)N1CCC(Cc2cccc(Sc3cc(C(F)(F)F)ccn3)c2)CC1
inhibition [2]: inactive
Activity [4]: inactive

O=C(c1cc(O)ccc1F)N1CCC(Cc2cccc(Sc3cc(C(F)(F)F)ccn3)c2)CC1
solubility thermodynamic [1]: 0.00321 µg/mL (≈ 0.00655 µM)
inhibition [2]: inactive
LD50 at 168 h [3]: 200 mg/kg
Activity [4]: inactive
R% [5]: 17.3%
remaining at 24 h [6]: 74.1%
Stability [7]: 96.76%
Papp [8]: 3.3 ×10⁻⁶ cm/s
